From ChEMBL document CHEMBL1151252, “New lamellarin alkaloids from the Indian ascidian Didemnum obscurum and their antioxidant properties” (J Nat Prod, 2004) come the findings set out here.

Experiment [1] has as its system Radical scavenging activity. As to the kind of experiment: Antioxidant activity assessed as DPPH radical scavenging activity by HPLC. The format is functional. The procedure, abridged:
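In the HPLC DPPH assay, test material in methanol or DMSO is mixed 1:1 with methanolic DPPH (final 250 μM) and held in the dark for 20 min at room temperature, then filtered and run on reversed-phase HPLC with diode-array detection. IC50 is obtained by linear regression over at least five concentrations, each in triplicate.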
On the technique in general: The DPPH test is a chemical assay of radical scavenging.

A short description of experiment [2]: DPPH radical scavenging activity assessed as ratio of IC50 for trolox to IC50 for test compound. Format: functional. The procedure, abridged:
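TEAC is the ratio of Trolox IC50 to sample IC50. Both come from the same HPLC DPPH scavenging assay: 250 μM final DPPH, 20 min in the dark at room temperature, reversed-phase HPLC with diode-array detection. Each IC50 is derived by linear regression from at least five concentrations in triplicate.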

Molecules are shown by their SMILES.

What is called IC50 is the concentration at which inhibition is half-maximal.

For the compound `CC(C)(Sc1cc(C(C)(C)C)c(O)c(C(C)(C)C)c1)Sc1cc(C(C)(C)C)c(O)c(C(C)(C)C)c1` [PROBUCOL], the IC50 in experiment [1] is 52.7 µM. In addition, the Ratio IC50 in experiment [2] stood at 1.29.
As to `Cc1c(C)c2c(c(C)c1O)CCC(C)(C(=O)O)O2` (stereo unspecified) [TROLOX], in experiment [1], the half-maximal inhibitory concentration (IC50) amounted to 67.8 µM. Also, the Ratio IC50 in experiment [2] came out at 1.
The matching figures for `Cc1c(C)c2c(c(C)c1O)CC[C@@](C)(CCC[C@H](C)CCC[C@H](C)CCCC(C)C)O2` [ALPHA-TOCOPHEROL]: 63.6 µM and 1.07.
